Experimental data published in ChEMBL document CHEMBL4145531, “Synthesis of novel Chlorin e6-curcumin conjugates as photosensitizers for photodynamic therapy against pancreatic carcinoma” (Eur J Med Chem, 2018).
Each block holds one molecule with its values, some of them ahead of it. Activity calls are given as the source filed them. No cut-off for these calls is given here.

Key:
PANC-1 [1] = experiment: Phototoxicity in human PANC1 cells assessed as reduction in cell viability preincubated for 3 hrs followed by 9 J/cm2 laser light irradiation and measured after 72 hrs by MTT assay; assay type: functional, cell-based; details: PANC-1, light or radiation study
Outline: (§1)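 Cells were seeded at 5.0 x 10^3 per well and incubated overnight at 37 °C. AsPC-1 was in RPMI-1640 and MIA PaCa-2/PANC-1 in DMEM, with 10% FBS. Cells took up compound for 3h, then received 660 nm laser light (50 mW, 9 J/cm²).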

[2] = Selectivity index, ratio of IC50 for dark toxicity in human MIAPaCa2 cells to IC50 for phototoxicity in human MIAPaCa2 cells; assay type: cell-based, MIA PaCa-2; details: read-out: Ratio IC50
Outline: (§2)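 The ratio is the dark-toxicity IC50 over the phototoxicity IC50 in the same cell line, both from 72h MTT. The dark arm received no light. The photo arm was irradiated at 660 nm, 50 mW, 9 J/cm² after 3h compound exposure.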

[3] = Dark toxicity in human AsPC1 cells assessed as reduction in cell viability after 72 hrs by MTT assay; assay type: cell-based
Outline: (§3)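 AsPC-1 cells were grown in RPMI-1640, and MIA PaCa-2 and PANC-1 in DMEM, each with 10% FBS and 1% penicillin/streptomycin. 5.0 x 10^3 cells were seeded and left overnight at 37 °C. They were exposed to 0-300 µM compound for 3h without laser irradiation, then held 72h in the dark at 37 °C, 5% CO₂. Viability was read by MTT.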

[4] = Induction of singlet oxygen production in DMSO assessed as DPBF absorption intensity (reference value: 100%); assay type: functional
Outline: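 DPBF (50 µM in DMSO) was mixed with 1 µM photosensitizer in the dark. Samples were irradiated at 660 nm, 50 mW, 2 J/cm² for 40 s. Singlet oxygen was read as the decay of normalized DPBF absorbance at 418 nm relative to a DPBF-only control.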

[5] = Drug uptake in human AsPC1 cells at 5 uM after 3 to 24 hrs by FACS analysis; assay type: ADME, cell-based; details: aspc1, 5 µM
Outline: (§4)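 AsPC-1 cells (2 x 10^5) were seeded and kept in the dark at 37 °C for 24h. They were then incubated with 5 µM compound for 30 min to 24h. Cells were harvested by trypsin, washed three times in PBS and resuspended in PBS. Uptake was read as mean fluorescence intensity by FACS.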

[6] = Solubility of the compound in 2% DMSO/98% de-ionized water at 7.7 uM; assay type: physicochemical; details: buffer
[7] = Selectivity index, ratio of IC50 for dark toxicity in human AsPC1 cells to IC50 for phototoxicity in human AsPC1 cells; assay type: cell-based; details: read-out: Ratio IC50; outline: as §2
[8] = Dark toxicity in human PANC1 cells assessed as reduction in cell viability after 72 hrs by MTT assay; assay type: cell-based, PANC-1; outline: as §3
[9] = Drug uptake in human AsPC1 cells at 5 uM by FACS analysis; assay type: ADME, cell-based; details: aspc1, 5 µM, TDE = time-dependent effect; outline: as §4
[10] = Dark toxicity in human MIAPaCa2 cells assessed as reduction in cell viability after 72 hrs by MTT assay; assay type: cell-based, MIA PaCa-2; outline: as §3
ASPC1 [11] = experiment: Phototoxicity in human AsPC1 cells assessed as reduction in cell viability preincubated for 3 hrs followed by 9 J/cm2 laser light irradiation and measured after 72 hrs by MTT assay; assay type: functional, cell-based; details: ASPC1, light or radiation study; outline: as §1
MIA PaCa-2 [12] = experiment: Phototoxicity in human MIAPaCa2 cells assessed as reduction in cell viability preincubated for 3 hrs followed by 9 J/cm2 laser light irradiation and measured after 72 hrs by MTT assay; assay type: functional, cell-based; details: MIA PaCa-2, light or radiation study; outline: as §1
[13] = Selectivity index, ratio of IC50 for dark toxicity in human PANC1 cells to IC50 for phototoxicity in human PANC1 cells; assay type: cell-based, PANC-1; details: read-out: Ratio IC50; outline: as §2
ASPC1 [14] = experiment: Phototoxicity in human AsPC1 cells assessed as induction of apoptosis by measuring necrotic cells at 40 nM preincubated for 3 hrs followed by 9 J/cm2 laser light irradiation and measured after 24 hrs by Annexin V-FITC/propidium iodide staining based flow cytometry (reference value: 1.03%); assay type: functional
ASPC1 [15] = experiment: Potency index, ratio of chlorin e6 IC50 to compound IC50 for phototoxicity in human AsPC1 cells; assay type: functional
[16] = Drug uptake in human AsPC1 cells at 5 uM up to 0.5 to 24 hrs by FACS analysis; assay type: ADME, cell-based; details: aspc1, 5 µM; outline: as §4
ASPC1 [17] = experiment: Phototoxicity in human AsPC1 cells assessed as induction of apoptosis by measuring live cells at 20 nM preincubated for 3 hrs followed by 9 J/cm2 laser light irradiation and measured after 24 hrs by Annexin V-FITC/propidium iodide staining based flow cytometry (reference value: 91.51%); assay type: functional
ASPC1 [18] = experiment: Phototoxicity in human AsPC1 cells assessed as induction of apoptosis by measuring late apoptotic cells at 40 nM preincubated for 3 hrs followed by 9 J/cm2 laser light irradiation and measured after 24 hrs by Annexin V-FITC/propidium iodide staining based flow cytometry (reference value: 0.41%); assay type: functional
ASPC1 [19] = experiment: Phototoxicity in human AsPC1 cells assessed as induction of apoptosis by measuring late apoptotic cells at 20 nM preincubated for 3 hrs followed by 9 J/cm2 laser light irradiation and measured after 24 hrs by Annexin V-FITC/propidium iodide staining based flow cytometry (reference value: 0.41%); assay type: functional
[20] = Solubility of the compound in 2% DMSO/98% de-ionized water at 8.2 uM; assay type: physicochemical; details: buffer
ASPC1 [21] = experiment: Phototoxicity in human AsPC1 cells assessed as induction of apoptosis by measuring necrotic cells at 20 nM preincubated for 3 hrs followed by 9 J/cm2 laser light irradiation and measured after 24 hrs by Annexin V-FITC/propidium iodide staining based flow cytometry (reference value: 1.03%); assay type: functional
PANC-1 [22] = experiment: Potency index, ratio of chlorin e6 IC50 to compound IC50 for phototoxicity in human PANC1 cells; assay type: functional
ASPC1 [23] = experiment: Phototoxicity in human AsPC1 cells assessed as induction of apoptosis by measuring live cells at 60 nM preincubated for 3 hrs followed by 9 J/cm2 laser light irradiation and measured after 24 hrs by Annexin V-FITC/propidium iodide staining based flow cytometry (reference value: 91.51%); assay type: functional
ASPC1 [24] = experiment: Phototoxicity in human AsPC1 cells assessed as induction of apoptosis by measuring early apoptotic cells at 40 nM preincubated for 3 hrs followed by 9 J/cm2 laser light irradiation and measured after 24 hrs by Annexin V-FITC/propidium iodide staining based flow cytometry (reference value: 7.05%); assay type: functional
ASPC1 [25] = experiment: Phototoxicity in human AsPC1 cells assessed as induction of apoptosis by measuring early apoptotic cells at 60 nM preincubated for 3 hrs followed by 9 J/cm2 laser light irradiation and measured after 24 hrs by Annexin V-FITC/propidium iodide staining based flow cytometry (reference value: 7.05%); assay type: functional
ASPC1 [26] = experiment: Phototoxicity in human AsPC1 cells assessed as induction of apoptosis by measuring early apoptotic cells at 20 nM preincubated for 3 hrs followed by 9 J/cm2 laser light irradiation and measured after 24 hrs by Annexin V-FITC/propidium iodide staining based flow cytometry (reference value: 7.05%); assay type: functional
ASPC1 [27] = experiment: Phototoxicity in human AsPC1 cells assessed as induction of apoptosis by measuring late apoptotic cells at 60 nM preincubated for 3 hrs followed by 9 J/cm2 laser light irradiation and measured after 24 hrs by Annexin V-FITC/propidium iodide staining based flow cytometry (reference value: 0.41%); assay type: functional
[28] = Drug uptake in human AsPC1 cells at 5 uM after 3 hrs by FACS analysis relative to chlorin e6; assay type: ADME, cell-based; details: aspc1, 3 h; outline: as §4
ASPC1 [29] = experiment: Phototoxicity in human AsPC1 cells assessed as induction of apoptosis by measuring downregulation of Bcl2 expression at 20 to 40 nM preincubated for 3 hrs followed by 9 J/cm2 laser light irradiation and measured after 24 hrs by Western blot analysis; assay type: functional, cell-based
Outline: (§5)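 Cells in six-well plates were exposed to compound for 3h and irradiated at 660 nm (50 mW, 9 J/cm²), then incubated 24h. Lysis was on ice in modified RIPA buffer (pH 7.4) with protease inhibitors. After clearing at 10,000g for 10 min at 4 °C, proteins were separated by 10% SDS-PAGE, blotted and detected by ECL.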

MIA PaCa-2 [30] = experiment: Potency index, ratio of chlorin e6 IC50 to compound IC50 for phototoxicity in human MIAPaCa2 cells; assay type: functional
[31] = Drug uptake in human AsPC1 cells at 5 uM after 24 hrs by FACS analysis relative to chlorin e6; assay type: ADME, cell-based; details: aspc1, 24 h; outline: as §4
ASPC1 [32] = experiment: Phototoxicity in human AsPC1 cells assessed as induction of apoptosis by measuring upregulation of cleaved caspase-9 expression at 20 to 40 nM preincubated for 3 hrs followed by 9 J/cm2 laser light irradiation and measured after 24 hrs by Western blot analysis; assay type: functional, cell-based; outline: as §5
ASPC1 [33] = experiment: Phototoxicity in human AsPC1 cells assessed as induction of apoptosis by measuring upregulation of Bax expression at 20 to 40 nM preincubated for 3 hrs followed by 9 J/cm2 laser light irradiation and measured after 24 hrs by Western blot analysis; assay type: functional, cell-based; outline: as §5
ASPC1 [34] = experiment: Phototoxicity in human AsPC1 cells assessed as induction of apoptosis by measuring live cells at 40 nM preincubated for 3 hrs followed by 9 J/cm2 laser light irradiation and measured after 24 hrs by Annexin V-FITC/propidium iodide staining based flow cytometry (reference value: 91.51%); assay type: functional
ASPC1 [35] = experiment: Phototoxicity in human AsPC1 cells assessed as induction of apoptosis by measuring necrotic cells at 60 nM preincubated for 3 hrs followed by 9 J/cm2 laser light irradiation and measured after 24 hrs by Annexin V-FITC/propidium iodide staining based flow cytometry (reference value: 1.03%); assay type: functional
[36] = Solubility of the compound in 2% DMSO/98% de-ionized water at 8.4 uM; assay type: physicochemical; details: buffer

Drug uptake [5]: Active | solubility [6]: Soluble | Drug uptake [9]: Tde
Compound: C=Cc1c(C)c2cc3nc(c(CC(=O)OC)c4[nH]c(cc5nc(cc1[nH]2)C(C)=C5CC)c(C)c4C(=O)NCCCOCCOCCOCCCNC(=O)CCCC(=O)Oc1ccc(/C=C/C(=O)CC(=O)/C=C/c2ccc(O)c(OC)c2)cc1OC)C(CCC(=O)OC)C3C (centres undefined)
IC50 (PANC-1 [1]): 15.7 µM | selectivity ratio [2]: > 64.7 | IC50 at 72 h [3]: 193 µM | Activity [4]: 12.3% | selectivity ratio [7]: 32.5 | IC50 at 72 h [8]: > 300 µM | IC50 at 72 h [10]: > 300 µM | IC50 (ASPC1 [11]): 5.93 µM | IC50 (MIA PaCa-2 [12]): 4.64 µM | selectivity ratio [13]: > 19.1

Drug uptake [16]: Active | solubility [20]: Soluble | Drug uptake [9]: Tde | fold change (FC) [28]: 47 | fold change (FC) [31]: 29
Compound: C=Cc1c(C)c2cc3nc(c(CC(=O)OC)c4[nH]c(cc5nc(cc1[nH]2)C(C)=C5CC)c(C)c4C(=O)NCCOCCOCCNC(=O)CCCC(=O)Oc1ccc(/C=C/C(=O)CC(=O)/C=C/c2ccc(O)c(OC)c2)cc1OC)C(CCC(=O)OC)C3C (centres undefined)
Activity (ASPC1 [14]): 2.22% | IC50 (PANC-1 [1]): 0.04 µM | Ratio IC50 (ASPC1 [15]): 488 | selectivity ratio [2]: 2370 | Activity (ASPC1 [17]): 77.38% | IC50 at 72 h [3]: 186 µM | Activity (ASPC1 [18]): 10.77% | Activity (ASPC1 [19]): 6.1% | Activity [4]: 12.1% | Activity (ASPC1 [21]): 1.43% | Ratio IC50 (PANC-1 [22]): 247 | selectivity ratio [7]: 4650 | IC50 at 72 h [8]: > 300 µM | Activity (ASPC1 [23]): 51.45% | Activity (ASPC1 [24]): 16.27% | Activity (ASPC1 [25]): 24.82% | IC50 at 72 h [10]: 83 µM | IC50 (ASPC1 [11]): 0.04 µM | Activity (ASPC1 [26]): 15.09% | Activity (ASPC1 [27]): 15.65% | Activity (ASPC1 [29]): Active | Ratio IC50 (MIA PaCa-2 [30]): 452 | IC50 (MIA PaCa-2 [12]): 0.035 µM | selectivity ratio [13]: > 7500 | Activity (ASPC1 [32]): Active | Activity (ASPC1 [33]): Active | Activity (ASPC1 [34]): 70.74% | Activity (ASPC1 [35]): 8.08%

solubility [36]: Soluble | Drug uptake [5]: Active | Drug uptake [9]: Tde
Compound: C=Cc1c(C)c2cc3nc(c(CC(=O)OC)c4[nH]c(cc5nc(cc1[nH]2)C(C)=C5CC)c(C)c4C(=O)NCCCCCCNC(=O)CCCC(=O)Oc1ccc(/C=C/C(=O)CC(=O)/C=C/c2ccc(O)c(OC)c2)cc1OC)C(CCC(=O)OC)C3C (centres undefined)
IC50 (PANC-1 [1]): 45.6 µM | selectivity ratio [2]: 5.6 | IC50 at 72 h [3]: 285 µM | Activity [4]: 10.1% | selectivity ratio [7]: 28.3 | IC50 at 72 h [8]: > 300 µM | IC50 at 72 h [10]: 265 µM | IC50 (ASPC1 [11]): 10.1 µM | IC50 (MIA PaCa-2 [12]): 47.3 µM | selectivity ratio [13]: > 6.58
